Screening results as filed in PubChem.
IMP-1 inh-1 – blocks Pseudomonas aeruginosa IMP-1 metallo-beta-lactamase. purified IMP-1, nitrocefin hydrolysis, epi-absorbance fluorescence. inhibition, % at 5.6 µM. actives 0.45% (n = 290,000);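 active = inhibition above the mean plus 3 SD of all compounds in the same screening run, cut at about 4.5% in these data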;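 also: 0% = IMP-1 with DMSO and 100% = DMSO wells lacking enzyme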
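System: purified recombinant IMP-1 beta-lactamase. Medium: Zinc- and detergent-supplemented HEPES buffer, pH 7.1. Compound: one 5.6 µM dose […]. Schedule: 15 min preincubation plus 25 min reaction at 25 °C. Technique: Epi-absorbance fluorescence, 480 nm excitation, 530 nm emission.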
p-CIP stab down – lowers stability of the mouse p/CIP coactivator protein. Q05BA5. decrease of EGFP signal, % at 10 µM. F442A p/CIP-EGFP cells, EGFP fluorescence, 16 h. AID 1984. actives 0.01% (n = 290,000);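 active = EGFP signal decrease of at least 30% at 10 µM or well 3 SD below plate mean, unless failing retest; inactive = the rest, including hits failing retest or dose response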
SUMO HTRF inh – SUMOylation inhibition | HTRF SUMOylation assay, SAE1/SAE2 + UBC9, in vitro | inhibition, % at 35 µM | AID 2006 | actives 0.36% (n = 290,000) | P63279; in the data active = inhibition above about 50%, passing the limit was not always enough
T cell modulator – T cell immune modulators affecting CD8 T cell-vesicle binding; 2C CD8+ T cell-vesicle binding, flow cytometry; active compounds read low; response (vesicle binding), % at 7 µM; actives 0.068% (n = 330,000);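 active = response, share of CD8 T cells binding vesicles, and their 90th percentile fluorescence all below set limits, cut at about 80% in these data, passing the limit was not always enough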;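 also: values below 100% mean blocked vesicle binding to the CD8+ T cells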
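Incubation: binding step 1.5 h, 37 °C, antibody labelling 20 min, ice; system: murine 2C transgenic CD8+ T lymphocytes; technique: cytometric PE anti-B7-1 and Alexa647 anti-CD8 signals after 1% paraformaldehyde fixation; also added: QL9-charged Drosophila Ld/ICAM-1/B7-1 vesicles; control set: naked versus QL9-loaded vesicles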
CTSL1 counter – blocks F. hepatica cathepsin L1 in PFM18AAP counter-screen; recombinant F. hepatica cathepsin L1, Z-Leu-Arg-MCA fluorescence; inhibition, % at 5.96 µM; actives 0.49% (n = 300,000);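 active = inhibition above the mean of all tested compounds plus 3 SD, set per screening campaign, cut at about 17% in these data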;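 also: 0% = plate median of test compound wells and 100% = 1 µM Z-Phe-Ala-diazomethylketone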
VIM-2 inh – blocks Pseudomonas aeruginosa VIM-2 metallo-beta-lactamase | purified VIM-2, nitrocefin hydrolysis, epi-absorbance fluorescence | inhibition, % at 5.6 µM | actives 0.89% (n = 290,000);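 active = inhibition above the mean of all tested compounds plus 3 SD, cutoff set per screening run, cut at about 7.5% in these data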;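 also: red hydrolysis product quenches plate fluorescence so inhibitors raise well fluorescence; 0% = enzyme with DMSO and 100% = DMSO without enzyme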
IMP-1 inh-2 – selectivity counter-screen for VIM-2 inhibitors: IMP-1 metallo-beta-lactamase inhibitors | shares compounds with VIM-2 inh | purified IMP-1, nitrocefin hydrolysis, epi-absorbance fluorescence | inhibition, % at 5.6 µM | 1,300 tested, under 10 active | AID 1856; call rule not given here;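 also: 0% = enzyme with vehicle and 100% = vehicle without enzyme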
VIM-2 FRET inh – VIM-2 FRET inhibition, artifact counter-screen | shares compounds with VIM-2 inh | purified VIM-2, CCF2 FRET substrate hydrolysis | inhibition, % at 5.6 µM | actives 23% (n = 1,300);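 active = inhibition above the mean of all tested compounds plus 3 SD, cut at about 19% in these data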;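 also: 0% = VIM-2 plus DMSO and 100% = no enzyme wells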
TEM-1 counter – blocks E. coli TEM-1 beta-lactamase in VIM-2 selectivity screen; shares compounds with VIM-2 inh; Purified TEM-1, nitrocefin hydrolysis, epi-absorbance fluorescence; inhibition, % at 5.6 µM; actives 3% (n = 1,300);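 active = inhibition above that campaign's mean inhibition plus 3 SD, cut at about 0.46% in these data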;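 also: 0% = TEM-1 with DMSO and 100% = TEM-1 with 100 µM potassium clavulanate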
VIM-2 inh conf – confirmation of P. aeruginosa VIM-2 metallo-beta-lactamase inhibitors; inhibition, % at 5.6 µM; shares compounds with VIM-2 inh; actives 96% (n = 1,300); AID 2187; purified VIM-2, nitrocefin hydrolysis, epi-absorbance;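 active = inhibition of the VIM-2 beta-lactamase enzyme above about 11% from the earlier first-round screen, limit read from the data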;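 also: 0% = VIM-2 with DMSO and 100% = buffer wells without enzyme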
* hit, by the source's call. Shown are actives, neighbours in structure and some others; about 1.9% of the full set was active somewhere.

For COCCNC(=S)N/N=C(\C)c1ccc(O)cc1 the results were IMP-1 inh-1 -3, p-CIP stab down 1, SUMO HTRF inh -9, T cell modulator 180, CTSL1 counter 3 and VIM-2 inh -6.
Screening O=[N+]([O-])c1cccc(/C=N/Nc2nc(C(Cl)(Cl)Cl)nc3ccccc23)c1 returned IMP-1 inh-1 -4, p-CIP stab down 5, SUMO HTRF inh -11, T cell modulator 242, CTSL1 counter 6 and VIM-2 inh -4.
For C=CC[C@@H](Cc1ccc(F)cc1)C(=O)OC[C@@H]1CCCN1C(=O)[C@@H](CC=C)CC(=O)N[C@H](CO)Cc1ccccc1 the results were T cell modulator 172.
CCCN1CCN(CCCNC(=O)c2cc3c(=O)n(C)c4ccccc4c3n2C)CC1 was read as IMP-1 inh-1 -5, p-CIP stab down 0, SUMO HTRF inh 16, T cell modulator 242, CTSL1 counter -6, VIM-2 inh 16*, IMP-1 inh-2 -3, VIM-2 FRET inh 4, TEM-1 counter -5 and VIM-2 inh conf 30*.
Screening O=C(CSc1nnc(NC(=O)c2c(F)cccc2F)s1)NCc1ccccc1 returned IMP-1 inh-1 -3, p-CIP stab down 3, SUMO HTRF inh 19, T cell modulator 189, CTSL1 counter 5, VIM-2 inh 33*, IMP-1 inh-2 -3, VIM-2 FRET inh 56*, TEM-1 counter -4 and VIM-2 inh conf 38*.
CCOC(=O)C1CCN(c2cc3c(cc2NC(=O)c2ccccc2Cl)n(C)c(=O)n3C)CC1 was read as IMP-1 inh-1 -1, p-CIP stab down -9, SUMO HTRF inh 25, T cell modulator 70, CTSL1 counter 5 and VIM-2 inh -2.
Screening COc1ccc(C)cc1Nc1cc(C)nc2nc(C)nn12 returned IMP-1 inh-1 -4, p-CIP stab down 2, SUMO HTRF inh 4, T cell modulator 242, CTSL1 counter -1, VIM-2 inh 26*, IMP-1 inh-2 -2, VIM-2 FRET inh -1, TEM-1 counter -6 and VIM-2 inh conf 40*.
For COc1ccc(-c2n[nH]c(=S)n2-c2ccc3c(c2)OCCO3)cc1OC the results were IMP-1 inh-1 -1, p-CIP stab down -15, SUMO HTRF inh 8, T cell modulator 292, CTSL1 counter 2, VIM-2 inh 18*, IMP-1 inh-2 -3, VIM-2 FRET inh 50*, TEM-1 counter -6 and VIM-2 inh conf 31*.
`CCCn1c(N)c(N2CCCCC2)c(=O)n(CC(=O)Nc2cccc(S(=O)(=O)N(C)C)c2)c1=O` gave T cell modulator 330.
`COC(C[C@@H]1O[C@@H]1[C@H](O)COCc1ccccc1)OC` gave p-CIP stab down -6, SUMO HTRF inh 17 and T cell modulator 336.
Cc1ccc(C)c(C(=O)NCCN(C)C)c1 was read as IMP-1 inh-1 -3, p-CIP stab down -3, SUMO HTRF inh 5, T cell modulator 176, CTSL1 counter -1 and VIM-2 inh -5.
C/C(=N\NC(N)=O)c1ccc(-n2ccnc2)cc1 was read as IMP-1 inh-1 -1, p-CIP stab down 1, SUMO HTRF inh 14, T cell modulator 295, CTSL1 counter -4 and VIM-2 inh 2.
